Assay outcomes from PubChem.
NadD inh: inhibitors of Staphylococcus aureus NadD | purified NadD enzyme, colorimetric absorbance read-out | inhibition, % at 20 µM | 360,000 tested, 0.78% active | AID 602399; in the data active = inhibition above about 26%
rCAG binder-1: molecules binding r(CAG) RNA repeats; 370,000 tested, 1.3% active; inhibition, % at 3 µM; r(CAG) RNA repeat, TO-PRO-1 dye displacement fluorescence;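 active = inhibition above the plate cutoff, the mean of all test compounds on that plate plus 3 SD, cut at about 35% in these data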;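 also: higher means more dye released from RNA so lower well fluorescence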
ARFGAP1 inhibitor: inhibits rat ARF GTPase activating protein 1; Q62848; Arfgap1-stimulated ARF1 GTP hydrolysis, GDP FP detection; AID 651572; inhibition, % at 16.5 µM; 360,000 tested, 0.26% active;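 active = inhibition above a per-plate limit, mean inhibition of low control wells plus 3 SD, cut at about 25% in these data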
Target sequence (Q62848 1-136 limits assumed): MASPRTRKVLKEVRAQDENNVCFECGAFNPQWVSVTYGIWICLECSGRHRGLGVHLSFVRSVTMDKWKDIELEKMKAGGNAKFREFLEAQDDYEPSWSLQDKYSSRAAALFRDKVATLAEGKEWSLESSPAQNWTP
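Material: rat Arfgap1 catalytic domain, aa 1-136; also added: human ARF1(Δ1-17)-GTP substrate; compound dosing: one concentration, 16.5 µM, DMSO 1.26%; incubation: GTP hydrolysis reaction 2 h at 25 °C; measured by: Tracer-displacement fluorescence polarization with EDTA stop, 620/688 nm; evaluation: % inhibition from polarization; repeats: one replicate per compound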
ASAP1 inh: inhibitors of human ASAP1 ArfGAP activity. Q9ULH1. ASAP1-stimulated ARF1 GTP hydrolysis, GDP FP detection. inhibition, % at 16.5 µM. 360,000 tested, 0.19% active. AID 624377; in the data active = inhibition above about 25%
Target sequence (Q9ULH1 325-724 limits assumed): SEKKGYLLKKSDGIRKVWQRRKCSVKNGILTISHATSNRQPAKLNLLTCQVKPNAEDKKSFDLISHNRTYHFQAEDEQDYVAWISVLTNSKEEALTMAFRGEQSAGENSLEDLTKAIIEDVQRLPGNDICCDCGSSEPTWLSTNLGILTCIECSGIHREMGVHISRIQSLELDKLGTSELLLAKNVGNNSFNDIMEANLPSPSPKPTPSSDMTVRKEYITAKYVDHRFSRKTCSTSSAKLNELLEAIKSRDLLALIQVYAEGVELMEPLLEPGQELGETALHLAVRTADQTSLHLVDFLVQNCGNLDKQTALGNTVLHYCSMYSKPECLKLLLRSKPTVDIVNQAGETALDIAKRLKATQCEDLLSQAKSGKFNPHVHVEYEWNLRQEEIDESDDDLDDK
NadD conf: NadD (S. aureus) inhibition, single concentration confirmation; shares compounds with NadD inh; purified S. aureus NadD, colorimetric enzyme assay; inhibition, % at 20 µM; 2,000 tested, 13% active; AID 624309; in the data active = inhibition mostly above about 42%, no sharp cut-off; inactive = mostly below about 42%
ASAP1 inh confirm: confirmation of human ASAP1 inhibitors | shares compounds with ASAP1 inh | ASAP1-stimulated Arf1 GTPase, GDP fluorescence polarization | inhibition, % at 16.5 µM | 620 tested, 37% active | AID 624431;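 active = mean inhibition over triplicates exceeds the hit threshold derived for the earlier primary screening run, cut at about 25% in these data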
rCAG binder conf: r(CAG) RNA repeat binding, confirmation. shares compounds with rCAG binder-1. TO-PRO-1 dye displacement fluorescence. inhibition, % at 3 µM. 4,300 tested, 70% active. AID 652065;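 active = inhibition above a per-plate cutoff, the mean inhibition of sample wells plus 3 SD, cut at about 35% in these data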;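 also: loss of TO-PRO-1 fluorescence as compound displaces dye from 1x1 AA loop RNA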
DNA CAG counter: DNA CAG dye complex inhibition counter-screen; shares compounds with rCAG binder-1; d(CAG) DNA oligo TO-PRO-1 dye displacement, fluorescence; inhibition, % at 3 µM; 4,300 tested, 94% active; AID 652068;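 active = inhibition above its plate's cutoff, the mean test-well inhibition plus 3 SD, cut at about 4.8% in these data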;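 also: hits displace the dye from DNA and so lower well fluorescence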
dCAG dye DR: counter-screen for rCAG binders: inhibitors of DNA CAG TO-PRO-1 complex; shares compounds with rCAG binder-1; IC50, µM; DNA CAG/GTC duplex TO-PRO-1 dye displacement fluorescence; 250 tested, 20% active; in the data active = IC50 below about 10 µM
dCAG DNA bind: DNA CAG dye complex inhibition, late stage dose response; shares compounds with rCAG binder-1; d(CAG) DNA duplex TO-PRO-1 dye displacement, fluorescence; IC50, µM; 30 tested, 80% active; AID 720649
rCAG binder-2: molecules binding r(CAG) RNA repeats, late stage dose response; shares compounds with rCAG binder-1; r(CAG) RNA TO-PRO-1 dye displacement, fluorescence; IC50, µM; 30 tested, 100% active; AID 720651
Each line names hits and unclear results; the compound was inactive in the other large screens (follow-up assays come after a bar, where shown). Only some compounds are listed: those with a hit (about 2.2% of all), similar ones and a draw of the others. Unless noted, no rule for the calls is given here.

CNC(=O)/C(C#N)=C/c1cn(CC(=O)OC)c2ccccc12	none
COc1cccc(-c2onc3ccc(C(=O)/C=C/N(C)C)cc23)c1	ASAP1 inh 35 | ASAP1 inh confirm 51
CCCOc1ccc(C(=O)N/N=C/c2ccc(-c3ccc(S(=O)(=O)Nc4ncccn4)cc3)o2)cc1	NadD inh 32, rCAG binder-1 54 | NadD conf 49 | rCAG binder conf 60 | DNA CAG counter 24
Cc1ccc(OCC(=O)Nc2nnc(S(=O)(=O)N3CCC(C)CC3)s2)cc1	NadD inh 26, rCAG binder-1 42 | NadD conf inactive | rCAG binder conf 53 | DNA CAG counter 23
N#Cc1cccc(NC(=O)CSc2ccc3c4c(cccc24)C(=O)c2ccccc2-3)c1	ASAP1 inh 100 | ASAP1 inh confirm 111
CCOC(=O)c1ccccc1NC(=O)c1ccc2c(SCC(=O)O)c3c(nc2c1)CCCC3	NadD inh 30, rCAG binder-1 46 | NadD conf 62 | rCAG binder conf 74 | DNA CAG counter 30 | dCAG dye DR 7.1 | dCAG DNA bind 5.5 | rCAG binder-2 3
COc1ccccc1-n1c(SCC(=O)c2ccc(O)cc2O)nc2cc([N+](=O)[O-])ccc21	NadD inh 49, rCAG binder-1 49 | NadD conf inactive | rCAG binder conf 47 | DNA CAG counter 22
O=C1C2C3C=CC(C3)C2C(=O)N1c1ccc(-c2nc(-c3ccccc3)nc3ccccc23)cc1 (centres undefined)	none (no result: NadD inh)
C[C@@H]1OC(C2CCCCC2)N(C)[C@H]2C[C@H]3c4[nH]c5ccccc5c4CCN3C[C@@H]12 (some centres undefined)	none
O=c1c(-c2c(O)cc(O)c3c(=O)cc(-c4ccc(O)cc4)oc23)c(-c2ccc(O)cc2)oc2cc(O)cc(O)c12	rCAG binder-1 48.6, ASAP1 inh 24.9 | ASAP1 inh confirm 26.8 | rCAG binder conf 35.9 | DNA CAG counter 16.0
Cc1cc(-c2nnc(SCC(=O)Nc3nc(-c4ccc(Cl)cc4)cs3)o2)no1	NadD inh 27, rCAG binder-1 46 | NadD conf inactive | rCAG binder conf inactive | DNA CAG counter 5.8
CC(C)C[C@H]1COc2cc(Br)ccc2S(=O)(=O)N1Cc1cccc(Cl)c1	none (no result: NadD inh)
COC(=O)C1=C(C)N(Cc2cccc(C(F)(F)F)c2)C(=NCc2ccc3c(c2)OCO3)NC1c1ccccc1C(F)(F)F (centres undefined)	none (no result: NadD inh)
Cc1ccsc1/C=C/C1=Cc2c(sc(NC(=O)CSc3n[nH]c(N)n3)c2C#N)C(C)(C)C1	NadD inh 64, rCAG binder-1 55 | NadD conf inactive | rCAG binder conf 53 | DNA CAG counter 26
C=CCN(C/C(=N\O)c1sc(C(=O)OCC)nc1C)c1cccc(Br)c1	ASAP1 inh 26 | ASAP1 inh confirm inactive
COc1cccc(-c2cnc3c(NC=O)cc(-c4ccc(N5CCN(C)CC5)cc4)cn23)c1	ASAP1 inh 36 | ASAP1 inh confirm 76
COC(=O)N/N=C/c1cc(OC)c(O)c([N+](=O)[O-])c1	none
COc1ccc(-c2csc(NC(=O)c3ccccc3F)n2)cc1	none
O=C(CCCCn1c(=O)[nH]c2ccsc2c1=O)NCc1ccc2c(c1)OCO2	none
COc1cc2c3nnc(-c4ccc(F)cc4)c-3cn(Cc3cccc(C)c3)c2cc1OC	ASAP1 inh 123 | ASAP1 inh confirm 181
CCCCCCCCN1C(=O)[C@@H](CC(=O)N2CCOCC2)C[C@@]2(C(=O)OC)C1=C[C@H](C1CCCC1)O[C@@H]2C	none (no result: NadD inh)
O=C(O)COc1ccccc1/C=N/NC(=O)Cc1csc(Nc2cccc(C(F)(F)F)c2)n1	rCAG binder-1 58.6, ASAP1 inh 36.5 | ASAP1 inh confirm inactive | rCAG binder conf 55.0 | DNA CAG counter 17.1
CS(=O)(=O)Nc1ccc(-c2ccc(/C=C3\SC(N)=NC3=O)o2)cc1	ASAP1 inh 30 | ASAP1 inh confirm 62
Cc1ccc(NS(=O)(=O)c2cc([N+](=O)[O-])ccc2NNC(=S)Nc2cc(C)ccc2C)c(C)c1	NadD inh 47, rCAG binder-1 50 | NadD conf inactive | rCAG binder conf 84 | DNA CAG counter 44
CCOC(=O)C1=C(C)N(C[C@@H]2CC[C@@H](Cc3ccc(-c4ccccc4)cc3)O2)C(=O)NC1c1ccc(SCc2ccco2)c([N+](=O)[O-])c1 (some centres undefined)	NadD inh 59, rCAG binder-1 49 | NadD conf inactive | rCAG binder conf 36 | DNA CAG counter 19
O=C(CN1C(=O)NC2(CCCCC2)C1=O)Nc1cc(C(F)(F)F)ccc1N1CCCC1	none
COc1ccc(Cn2cc(CN3CC=CS3(=O)=O)nn2)cc1	none (no result: NadD inh, ARFGAP1 inhibitor, ASAP1 inh)
Cc1cc2c(nc1C)CCCN2Cc1ccccn1	none (no result: NadD inh)
S=C(Nc1ccc2nsnc2c1)N1CCCC1	ASAP1 inh 35 | ASAP1 inh confirm inactive
O=C(N/N=C/c1ccc(-c2ccc(Cl)c(C(=O)O)c2)o1)c1cc2c(ccc3ccccc32)o1	NadD inh 39, rCAG binder-1 52 | NadD conf 52 | rCAG binder conf 86 | DNA CAG counter 61
Cc1ccc(S(=O)(=O)N(CC2CO2)c2cc(Cl)ccc2Cl)cc1 (centres undefined)	ASAP1 inh 28 | ASAP1 inh confirm inactive
CC(=O)Nc1ccc(Sc2ccc([N+](=O)[O-])o2)cc1	ASAP1 inh 31 | ASAP1 inh confirm inactive
Cc1cccc(-c2onc3ccc(C(=O)/C=C/N(C)C)cc23)c1	none
COc1cccc(CNC(=O)[C@H]2CCCN2C(=O)[C@H]2CCCN2C(=O)c2ccc(C)cc2)c1	none (no result: NadD inh)
CC1=C(SCc2ccccc2)C(=O)c2ccccc2C1=O	ASAP1 inh 32 | ASAP1 inh confirm inactive
CCC(Sc1nc2ccccc2[nH]1)C(=O)Nc1cc(C)on1 (centres undefined)	none
COc1ccc(-c2csc(NC(=O)c3ccccc3NS(=O)(=O)c3ccc(F)c(F)c3)n2)cc1	rCAG binder-1 88.5, ASAP1 inh 28.6 | ASAP1 inh confirm inactive | rCAG binder conf 90.0 | DNA CAG counter 74.8
CNC(=O)/C(C#N)=C/c1ccc(-c2ccccc2[N+](=O)[O-])o1	none
